We go through 6 compounds from ChEMBL document CHEMBL3232838, “Synthesis, crystal structure and biological evaluation of some novel 1,2,4-triazolo[3,4-b]-1,3,4-thiadiazoles and 1,2,4-triazolo[3,4-b]-1,3,4-thiadiazines” (Eur J Med Chem, 2014).

One test addresses Acetylcholinesterase (Electrophorus electricus, UniProt O42275). Kind of test: Inhibition of electric eel acetylcholinesterase using acetylthiocholine iodide as substrate preincubated for 10 mins before substrate addition after 15 mins by Ellman's method.
For another test, the target named is Cholinesterase (Homo sapiens, UniProt P06276). Kind of test: Inhibition of human BChE using butyrylthiocholine iodide as substrate preincubated for 10 mins before substrate addition after 15 mins by Ellman's method. The procedure, abridged:
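Ellman assay in 50 mM Tris-HCl, 0.1 M NaCl, 0.02 M MgCl2, pH 8.0, with DMSO at 1% final. hBChE (3.4 U/mg) is preincubated with compound for 10 min at 25 °C. Blanks lack enzyme or substrate. IC50 from linear regression.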
A general note: DTNB colorimetry detects thiols as they appear.

Test [1] has as its target Intestinal-type alkaline phosphatase (Bos taurus, UniProt P19111). Put plainly: Inhibition of calf intestinal alkaline phosphatase using p-nitrophenyl phosphate as substrate preincubated for 10 mins before substrate addition after 30 mins.
Test [2] can be described thus: Anticancer activity against Syrian golden hamster BHK21 cells at 100 uM after 48 hrs by SRB assay. To be noted: Mesocricetus auratus, BHK-21, 48 h; read-out: GI. It is filed as functional. The procedure, abridged:
(§1)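 RPMI-1640 culture with 10% heat-inactivated FBS, 2 mM glutamine, 1 mM pyruvate and penicillin/streptomycin at 37 °C, 5% CO2. Cells per 96-well well: H157 10⁴, BHK-21 5×10⁴. After 24 h, monolayers were exposed to 100, 10, 1 or 0.1 µM compound for 48 h, with vincristine as standard. Cells were fixed in cold 50% TCA (4 °C, 1 h) and stained with 0.4% SRB in 1% acetic acid (30 min). Dye was dissolved in 10 mM Tris and read at A490 minus A630. Read-out was percent inhibition.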
On the technique in general: The SRB assay estimates cell density from bound dye.

Test [3] is described as follows: Anticancer activity against Syrian golden hamster BHK21 cells at 10 uM after 48 hrs by SRB assay. To be noted: Mesocricetus auratus, BHK-21, 48 h; read-out: GI. Format: functional. The procedure, abridged: as §1
The nature of test [4]: Anticancer activity against Syrian golden hamster BHK21 cells at 1 uM after 48 hrs by SRB assay. Format: functional. To be noted: Mesocricetus auratus, BHK-21, 48 h; read-out: GI. The procedure, abridged: as §1
Test [5] is described as follows: Anticancer activity against Syrian golden hamster BHK21 cells at 0.1 uM after 48 hrs by SRB assay. Format: functional. To be noted: Mesocricetus auratus, BHK-21, 48 h; read-out: GI. The procedure, abridged:
as §1

Test [6] concerns NCI-H157. Kind of test: Anticancer activity against human NCI-H157 cells at 100 uM after 48 hrs by SRB assay. Format: functional. As to conditions: NCI-H157, 48 h, read-out: GI. The procedure, abridged:
as §1

Test [7] deals with NCI-H157. Kind of test: Anticancer activity against human NCI-H157 cells at 10 uM after 48 hrs by SRB assay. Format: functional. To be noted: NCI-H157, 48 h, read-out: GI. The essentials: as §1
The test system of test [8] is NCI-H157. Put plainly: Anticancer activity against human NCI-H157 cells at 1 uM after 48 hrs by SRB assay. It is filed as functional. To be noted: NCI-H157, 48 h, read-out: GI. The essentials: as §1
In test [9] the test system is NCI-H157. Kind of test: Anticancer activity against human NCI-H157 cells at 0.1 uM after 48 hrs by SRB assay. It is filed as functional. As to conditions: NCI-H157, 48 h, read-out: GI. The essentials: as §1
The subject of test [10] is Leishmania major. Kind of test: Antileishmanial activity against promastigote form of Leishmania major at 100 uM after 72 hrs by MTT assay. It is filed as functional. The essentials: (§2)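 Log-phase promastigotes grown at 25 °C in phenol-red-free D-MEM/F-12 with 10% heat-inactivated FBS, washed in PBS, seeded at 2.5×10⁶/mL (100 µL/well). Compounds in triplicate wells, 72 h at 25 °C; amphotericin B standard. MTT (5 mg/mL stock) 3 h, stopped with 50% isopropanol/10% SDS, OD570 minus 690. Percent inhibition vs control; mean ± SEM of three independent experiments.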

Test [11] deals with Leishmania major. Kind of test: Antileishmanial activity against promastigote form of Leishmania major at 10 uM after 72 hrs by MTT assay. Format: functional. The procedure, abridged: as §2
On the technique in general: Formazan colour is commonly taken as a measure of viable cells.

The test system of test [12] is Leishmania major. Put plainly: Antileishmanial activity against promastigote form of Leishmania major at 1 uM after 72 hrs by MTT assay. Format: functional. The essentials: as §2
Test [13] deals with Leishmania major. Put plainly: Antileishmanial activity against promastigote form of Leishmania major at 0.1 uM after 72 hrs by MTT assay. It is filed as functional. The essentials: as §2

Chain of Cholinesterase (P06276 whole entry): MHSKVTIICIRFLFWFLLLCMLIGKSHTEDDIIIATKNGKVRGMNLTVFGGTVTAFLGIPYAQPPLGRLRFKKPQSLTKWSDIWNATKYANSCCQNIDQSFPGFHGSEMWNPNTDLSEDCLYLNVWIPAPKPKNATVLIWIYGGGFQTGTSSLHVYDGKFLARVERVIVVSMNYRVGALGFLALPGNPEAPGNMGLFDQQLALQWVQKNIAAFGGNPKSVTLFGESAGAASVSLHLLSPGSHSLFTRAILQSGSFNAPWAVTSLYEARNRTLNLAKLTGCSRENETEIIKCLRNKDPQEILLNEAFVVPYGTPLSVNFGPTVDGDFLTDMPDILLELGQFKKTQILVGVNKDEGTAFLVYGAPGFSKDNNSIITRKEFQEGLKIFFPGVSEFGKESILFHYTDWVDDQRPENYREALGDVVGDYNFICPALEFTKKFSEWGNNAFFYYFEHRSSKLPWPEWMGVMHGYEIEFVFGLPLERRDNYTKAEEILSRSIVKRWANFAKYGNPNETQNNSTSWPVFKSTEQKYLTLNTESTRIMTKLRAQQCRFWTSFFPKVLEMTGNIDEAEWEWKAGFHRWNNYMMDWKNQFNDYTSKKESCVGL
Chain of Acetylcholinesterase (O42275 whole entry): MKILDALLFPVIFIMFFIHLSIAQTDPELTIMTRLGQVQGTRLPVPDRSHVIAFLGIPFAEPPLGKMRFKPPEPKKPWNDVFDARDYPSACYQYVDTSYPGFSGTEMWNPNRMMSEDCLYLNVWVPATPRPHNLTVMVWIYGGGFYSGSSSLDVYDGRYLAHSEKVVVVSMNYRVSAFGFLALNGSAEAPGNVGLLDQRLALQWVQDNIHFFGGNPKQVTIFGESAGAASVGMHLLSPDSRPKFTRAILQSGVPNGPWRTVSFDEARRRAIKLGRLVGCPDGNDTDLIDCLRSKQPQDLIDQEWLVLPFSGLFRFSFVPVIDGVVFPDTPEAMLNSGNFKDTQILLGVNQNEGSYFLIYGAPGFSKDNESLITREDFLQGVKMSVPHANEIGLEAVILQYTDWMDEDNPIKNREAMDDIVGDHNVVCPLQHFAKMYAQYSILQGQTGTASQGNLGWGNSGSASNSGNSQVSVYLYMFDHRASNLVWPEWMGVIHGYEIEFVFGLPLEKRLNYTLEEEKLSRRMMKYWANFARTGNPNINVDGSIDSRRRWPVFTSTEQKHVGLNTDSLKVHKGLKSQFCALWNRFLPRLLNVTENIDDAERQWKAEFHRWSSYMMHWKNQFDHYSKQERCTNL
Chain of Intestinal-type alkaline phosphatase (P19111 whole entry): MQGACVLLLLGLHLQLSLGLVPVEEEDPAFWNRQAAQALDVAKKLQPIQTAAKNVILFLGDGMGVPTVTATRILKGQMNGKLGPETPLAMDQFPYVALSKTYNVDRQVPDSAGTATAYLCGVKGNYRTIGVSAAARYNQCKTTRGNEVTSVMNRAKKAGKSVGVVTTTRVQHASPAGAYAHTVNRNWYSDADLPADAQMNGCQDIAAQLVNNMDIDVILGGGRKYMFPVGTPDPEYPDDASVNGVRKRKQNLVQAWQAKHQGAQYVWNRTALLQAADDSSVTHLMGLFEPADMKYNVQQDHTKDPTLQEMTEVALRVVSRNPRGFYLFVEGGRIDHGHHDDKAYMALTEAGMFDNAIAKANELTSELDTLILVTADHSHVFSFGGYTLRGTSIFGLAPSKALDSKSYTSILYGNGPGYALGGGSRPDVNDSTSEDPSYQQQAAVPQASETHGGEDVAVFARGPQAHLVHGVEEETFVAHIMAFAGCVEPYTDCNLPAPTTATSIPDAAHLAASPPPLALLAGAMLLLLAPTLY

As to `CN(C)C(=O)Oc1cccc([N+](C)(C)C)c1` [NEOSTIGMINE], the figures for the IC50 at Acetylcholinesterase and at Cholinesterase were 14.2 µM and 26.1 µM, respectively.

Turning to `Fc1cccc(C2=Nn3c(nnc3-c3ccncc3)SC2)c1`, the IC50 is 18.6 µM at Acetylcholinesterase and 9.83 µM in test [1]. The compound further displayed an inhibition at Cholinesterase of 38.7%. The inhibition of growth at 100 µM amounted to 64.3% in test [2] and 78.6% with NCI-H157 [6]. In addition, the inhibition of growth at 10 µM in test [3] came out at 61.2%; in the test with NCI-H157 [7], 75.6%. For the same compound, the inhibition of growth at 1 µM was determined as 56.9% in [4] and 72.3% in the test on NCI-H157 [8]. Further, the figures for the inhibition of growth at 0.1 µM (in [5]; with NCI-H157 [9]) were 54.6% and 69.6%, respectively. This compound also registered an inhibition at 100 µM with Leishmania major [10] of 52.3%. Besides, the inhibition at 10 µM with Leishmania major [11] turned out to be 49.6%. The compound further showed an inhibition at 1 µM with Leishmania major [12] of 46.1%. The compound further displayed an inhibition at 0.1 µM in the test with Leishmania major [13] of 44.9%.

Regarding `c1ccc2c(C3=Nn4c(nnc4-c4ccncc4)SC3)cccc2c1`, the results for the half-inhibitory concentration (IC50) (against Acetylcholinesterase; on Cholinesterase; in [1]) were 13.7 µM, 52.8 µM and 4.45 µM, respectively. In addition, the values for the inhibition of growth at 100 µM (in test [2]; in the test on NCI-H157 [6]) were 69.2% and 68.2%, respectively. Moreover, the figures for the inhibition of growth at 10 µM (in [3]; in the test with NCI-H157 [7]) were 64.7% and 63.7%, respectively. Also, the inhibition of growth at 1 µM was found to be 60.7% in test [4] and 59.9% in the test on NCI-H157 [8]. Further, the inhibition of growth at 0.1 µM in [5] turned out to be 53.3%; in the test on NCI-H157 [9] it was 55.2%. In the test on Leishmania major [10], the inhibition at 100 µM is 55.6%. The same compound gave an inhibition at 10 µM with Leishmania major [11] of 52.9%. Further, the inhibition at 1 µM in the test with Leishmania major [12] stood at 49%. The same compound displayed an inhibition at 0.1 µM in the test on Leishmania major [13] of 47.3%.

In the case of `c1ccc(-c2ccc(C3=Nn4c(nnc4-c4ccncc4)SC3)cc2)cc1`, the IC50 against Acetylcholinesterase was found to be 16.1 µM; against Cholinesterase it was 42.6 µM; in test [1], 3.84 µM. Also, the inhibition of growth at 100 µM is 45.8% in test [2] and 56.9% with NCI-H157 [6]. The inhibition of growth at 10 µM in test [3] is 41.8%; in the test with NCI-H157 [7], 62.3%. Further, the inhibition of growth at 1 µM in [4] was determined as 37.5%; in the test on NCI-H157 [8], 47.8%. Moreover, the results for the inhibition of growth at 0.1 µM (in [5]; in the test with NCI-H157 [9]) were 32.7% and 44.5%, respectively. In the test on Leishmania major [10], the inhibition at 100 µM came out at 61.2%. Further, testing at 10 µM in the test on Leishmania major [11] gave an inhibition of 58.9%. In addition, testing at 1 µM in the test on Leishmania major [12] gave an inhibition of 55.9%. This compound also displayed an inhibition at 0.1 µM in the test with Leishmania major [13] of 52.3%.

For `Nn1c(S)nnc1-c1ccncc1`, the IC50 came out at 13.5 µM on Acetylcholinesterase, 49.6 µM against Cholinesterase and 4.43 µM in test [1]. Further, the inhibition of growth at 100 µM in [2] came to 48.3%; with NCI-H157 [6] it was 51.5%; in the test with Leishmania major [10] (read-out: GI) it was 39.5%. Further, the figures for the inhibition of growth at 10 µM (in test [3]; with NCI-H157 [7]) were 45.1% and 47.4%, respectively. Moreover, the inhibition of growth at 1 µM in test [4] turned out to be 42.1%; with NCI-H157 [8], 43.4%. Further, the inhibition of growth at 0.1 µM in test [5] stood at 39.6%; in the test with NCI-H157 [9], 40.4%. Testing at 10 µM in the test with Leishmania major [11] gave an inhibition of 36.7%. Further, testing at 1 µM in the test on Leishmania major [12] gave an inhibition of 33.6%. In addition, testing at 0.1 µM in the test on Leishmania major [13] gave an inhibition of 30.9%.

With `CC[C@]1(O)C[C@H]2CN(CCc3c([nH]c4ccccc34)[C@@](C(=O)OC)(c3cc4c(cc3OC)N(C=O)[C@H]3[C@@](O)(C(=O)OC)[C@H](OC(C)=O)[C@]5(CC)C=CCN6CC[C@]43[C@@H]65)C2)C1` [VINCRISTINE], the inhibition of growth at 100 µM (in test [2]; in the test on NCI-H157 [6]) was 74.5% throughout. For the same compound, the inhibition of growth at 10 µM (in test [3]; in the test on NCI-H157 [7]) was 72.6% in each case. Further, the inhibition of growth at 1 µM (in [4]; in the test on NCI-H157 [8]) was 70.9% each time. For the same compound, the inhibition of growth at 0.1 µM (in test [5]; in the test on NCI-H157 [9]) was 69.8% each time.

As a reminder, the IC50 is the concentration that gives 50% inhibition. The term inhibition denotes the drop in the measured response relative to a control, in per cent.
